Test results as given in ChEMBL document CHEMBL5712090, “Therapeutic targeting of p300/CBP HAT domain for the treatment of NUT midline carcinoma” (Oncogene, 2020).
pIC50: −log10 of the molar value. Calls of active or inactive are those of the source. The rule behind the calls is not given here.

Columns and labels:
HCC2429 [1] = assay: Induction of squamous differentiation in human HCC2429 cells assessed as accumulation of pan-keratin in cytoplasm at 0.5 microM for 5 days by immunofluorescence staining method; format: functional, cell-based; conditions: time 5.0 day
Outline: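 HCC2429 cells exposed 5 days to 0.5 µM. Cytokeratin detected by immunofluorescence.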

HCC2429 [2] = assay: Inhibition of p300/CBP in human HCC2429 cells assessed as H3K27ac protein acetylation at 1 microM for 3 days by immunofluorescence analysis; format: cell-based; conditions: time 3.0 day
Outline: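 HCC2429 cells treated 3 days with 1 µM or DMSO. H3K27ac, BRD4-NUT and wild-type BRD4 imaged by immunofluorescence.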

HCC2429 [3] = assay: Induction of apoptosis in human HCC2429 cells assessed as cleaved caspase-3 expression at 0.5 microM incubated for 72 hrs by immunoblot analysis; format: functional, cell-based
Outline: (§1)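 HCC2429 cells given 0.5 or 1 µM for 24, 48 and 72 h. Cleaved caspase-3 detected by immunoblot.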

HCC2429 [4] = assay: Induction of apoptosis in human HCC2429 cells assessed as cleaved caspase-3 expression at 250 nM incubated for 72 hrs in presence of JQ1 by immunoblot analysis; format: functional, cell-based
Outline: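 HCC2429 cells treated 72 h with 250 nM alone, 50 nM JQ1 alone, or both combined. Cleaved caspase-3 detected by immunoblot.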

HCC2429 [5] = assay: Induction of apoptosis in human HCC2429 cells assessed as cleaved caspase-3 expression at 0.5 microM incubated for 48 hrs by immunoblot analysis; format: functional, cell-based; outline: as §1
HCC2429 [6] = assay: Downregulation of MYC mRNA level in human HCC2429 cells for 48 hrs treatment by qRT-PCR analysis; format: functional, cell-based
Outline: (§2)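 HCC2429 cells treated at indicated concentrations for 48 h. MYC, CCAT1 and TP63 mRNA measured by quantitative RT-PCR.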

Ty-82 = assay: Antiproliferative activity against human Ty-82 cells for 72 hrs incubation measured by Celltiter Glo Cell Viability assay; format: functional, cell-based; conditions: TY82, 72 h
Outline: (§3)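 Cells exposed to inhibitor over 10 nM–25 µM for 72 h; viability read by CellTiter Glo luminescence. IC50 taken from dose-response curve fit. Mean ± SD of three technical replicates.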

HCC2429 [7] = assay: Induction of cell differentiation in human HCC2429 cells assessed as c-fos mRNA level at 250 nM for 5 days in presence of JQ1 by qRT-PCR analysis; format: functional, cell-based; conditions: time 5.0 day
Outline: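 HCC2429 cells given 250 nM, 50 nM JQ1, or the combination for 5 days. KRT10, KRT14, TGM1 and c-fos mRNA by qRT-PCR. Mean ± SEM of three independent experiments.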

HCC2429 [8] = assay: Inhibition of p300/CBP in human HCC2429 cells assessed as H3K27ac protein acetylation at MYC promoter and TP63 enhancer region with 1 microM for 3 days by ChIP analysis; format: cell-based; conditions: time 3.0 day
Outline: (§4)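 HCC2429 cells held 3 days at 1 µM or DMSO. Chromatin precipitated with H3K27ac, NUT or normal rabbit IgG antibodies. MYC promoter and TP63 enhancer quantified by qPCR as fold enrichment over IgG. Mean ± SEM, four independent experiments.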

HCC2429 [9] = assay: Induction of squamous differentiation in human HCC2429 cells assessed as flattening of cells at 0.5 microM for 5 days by immunofluorescence staining method; format: functional, cell-based; conditions: time 5.0 day
PER-403 = assay: Induction of squamous differentiation in human PER-403 cells assessed as change in cell phenotype at 0.5 microM for 5 days by immunofluorescence staining method; format: functional, cell-based; conditions: time 5.0 day
TC-797 = assay: Induction of squamous differentiation in human TC-797 cells assessed as change in cell phenotype at 0.5 microM for 5 days by immunofluorescence staining method; format: functional, cell-based; conditions: time 5.0 day
HCC2429 [10] = assay: Downregulation of MYC protein level in human HCC2429 cells for 48 hrs treatment by qRT-PCR analysis; format: functional, cell-based; conditions: in the assay text read “immunoblot analysis” for “qRT-PCR analysis”
Outline: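 HCC2429 cells treated at indicated concentrations for 48 h. MYC and H3K27ac protein assessed by immunoblot.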

HCC2429 [11] = assay: Induction of cell differentiation in human HCC2429 cells assessed as increase in c-fos mRNA level at 0.5 microM for 5 days by qRT-PCR analysis
HCC2429 [12] = assay: Downregulation of CCAT1 mRNA level in human HCC2429 cells for 48 hrs treatment by qRT-PCR analysis; format: functional, cell-based; outline: as §2
HCC2429 [13] = assay: Downregulation of TP63 mRNA level in human HCC2429 cells for 48 hrs treatment by qRT-PCR analysis; format: functional, cell-based; outline: as §2
HCC2429 [14] = assay: Inhibition of colony formation in human HCC2429 cells assessed as inhibition in colony formation at 250 nM incubated for 72 hrs in presence of JQ1 by crystal violet staining based assay; format: functional, cell-based
Outline: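 HCC2429 cells incubated 72 h with 250 nM, 50 nM JQ1, or both. Colony formation then scored.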

HCC2429 [15] = assay: Induction of cell cycle arrest in human HCC2429 cells assessed as G1 cell cycle arrest at 0.5 microM incubated for 24 hrs by flow cytometry analysis; format: functional, cell-based
Outline: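 HCC2429 cells exposed to 0.5 or 1 µM for 24, 48 and 72 h, then analysed by flow cytometry. Mean ± SEM, three independent experiments.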

HCC2429 [16] = assay: Inhibition of p300/CBP in human HCC2429 cells assessed as BRD4-NUT level at MYC promoter and TP63 enhancer region with 1 microM for 3 days by ChIP analysis; format: cell-based; conditions: time 3.0 day; outline: as §4
HCC2429 [17] = assay: Induction of cell differentiation in human HCC2429 cells assessed as increase in involucrin-protein level at 0.5 microM for 5 days by immunoblot analysis
HCC2429 [18] = assay: Antiproliferative activity against human HCC2429 cells for 72 hrs incubation measured by Celltiter Glo Cell Viability assay; format: functional, cell-based; conditions: HCC2429, 72 h; outline: as §3
[19] = Antiproliferative activity against human 00-143 cells for 72 hrs incubation measured by Celltiter Glo Cell Viability assay; format: functional, cell-based; conditions: 00-143, 72 h; outline: as §3

SMILES: CNC(=O)Nc1ccc2c(c1)CC[C@@]21OC(=O)N(CC(=O)N(Cc2ccc(F)cc2)[C@@H](C)C(F)(F)F)C1=O [A-485]
- Activity (HCC2429 [1]): Active
- inhibition (HCC2429 [2]): Active
- Activity (HCC2429 [3]): Active
- Activity (HCC2429 [4]): Active
- Activity (HCC2429 [5]): Active
- Activity (HCC2429 [6]): Active
- pIC50 (Ty-82): 6.68
- Activity (HCC2429 [7]): Active
- inhibition (HCC2429 [8]): Active
- Activity (HCC2429 [9]): Active
- Activity (PER-403): Active
- Activity (TC-797): Active
- Activity (HCC2429 [10]): Active
- Activity (HCC2429 [11]): Active
- Activity (HCC2429 [12]): Active
- Activity (HCC2429 [13]): Active
- inhibition (HCC2429 [14]): Active
- Activity (HCC2429 [15]): Active
- inhibition (HCC2429 [16]): Active
- Activity (HCC2429 [17]): Active
- pIC50 (HCC2429 [18]): 6.12
- pIC50 [19]: 6.01
